From ChEMBL document CHEMBL5096186, “Design, Synthesis, and Biological Evaluation of Novel Pyrimido[4,5-b]indole Derivatives Against Gram-Negative Multidrug-Resistant Pathogens” (J Med Chem, 2021)
≈ marks a conversion by molar mass, not a printed value.

Key:
Escherichia coli [1] = test: Antibacterial activity against ESBL-producing multidrug resistant Escherichia coli assessed as reduction in bacterial growth incubated for 18 to 20 hrs by CLSI based microdilution method; type: functional; details: time 18-20 hrs
Outline: (§1)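 Broth microdilution per CLSI. Compounds dissolved in DMSO (levofloxacin and meropenem in water) as 64 μg/mL stock, then serial twofold dilutions in broth giving 64 to 0.008 μg/mL. […] Clinical isolates tested as several strains per group; racemic GP-1 served as positive control; values given as MIC ranges.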

Escherichia coli [2] = test: Antibacterial activity against multidrug resistant wild type Escherichia coli ATCC BAA-2340 assessed as reduction in bacterial growth incubated for 18 to 20 hrs by CLSI based microdilution method; type: functional; details: time 18-20 hrs; outline: as §1
Escherichia coli [3] = test: Antibacterial activity against multidrug resistant wild type Escherichia coli NCTC 13353 assessed as reduction in bacterial growth incubated for 18 to 20 hrs by CLSI based microdilution method; type: functional; details: time 18-20 hrs; outline: as §1
Klebsiella pneumoniae [4] = test: Antibacterial activity against KPC2-producing multidrug resistant Klebsiella pneumoniae assessed as reduction in bacterial growth incubated for 18 to 20 hrs by CLSI based microdilution method; type: functional; details: time 18-20 hrs; outline: as §1
Klebsiella pneumoniae [5] = test: Antibacterial activity agains wild type Klebsiella pneumoniae ATCC BAA-1705 assessed as reduction in bacterial growth incubated for 18 to 20 hrs by CLSI based microdilution method; type: functional; details: time 18-20 hrs
Outline: (§2)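 CLSI broth microdilution. Compounds in DMSO (levofloxacin and meropenem in water), serial twofold dilutions in broth, 64 to 0.008 μg/mL. […] Results reported as MIC ranges across strains.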

Klebsiella pneumoniae [6] = test: Antibacterial activity agains wild type Klebsiella pneumoniae ATCC BAA-2470 assessed as reduction in bacterial growth incubated for 18 to 20 hrs by CLSI based microdilution method; type: functional; details: time 18-20 hrs; outline: as §1
Acinetobacter baumannii [7] = test: Antibacterial activity agains OXA23-producing multidrug resistant Acinetobacter baumannii assessed as reduction in bacterial growth incubated for 18 to 20 hrs by CLSI based microdilution method; type: functional; details: time 18-20 hrs; outline: as §1
Acinetobacter baumannii [8] = test: Antibacterial activity against wild type Acinetobacter baumannii NCTC 13304 assessed as reduction in bacterial growth incubated for 18 to 20 hrs by CLSI based microdilution method; type: functional; details: time 18-20 hrs; outline: as §1
Pseudomonas aeruginosa [9] = test: Antibacterial activity against IMP4-producing multidrug resistant Pseudomonas aeruginosa assessed as reduction in bacterial growth incubated for 18 to 20 hrs by CLSI based microdilution method; type: functional; details: time 18-20 hrs; outline: as §1
Pseudomonas aeruginosa [10] = test: Antibacterial activity against wild type Pseudomonas aeruginosa ATCC 27853 assessed as reduction in bacterial growth incubated for 18 to 20 hrs by CLSI based microdilution method; type: functional; details: time 18-20 hrs; outline: as §2
[11] = Metabolic stability in rat liver microsome assessed as elimination half life at 0.1 uM in presence of NADPH incubated upto 60 mins by LC-MS/MS analysis; type: ADME; details: liver microsomes, read-out: beta t1/2
Outline: (§3)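 Compound at 0.1 μM final, in 0.01% DMSO with 0.005% BSA. Incubated with rat or human liver microsomes at 0.33 mg/mL in 0.1 M Tris-HCl, pH 7.4, with 5 mM MgCl₂ and 1 mM NADPH, at 37 °C. Samples at 0, 7, 17, 30 and 60 min quenched with cold methanol and analysed by LC-MS/MS. Half-life, Cl_int and MF% derived as previously described.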

[12] = Metabolic stability in human liver microsome assessed as elimination half life at 0.1 uM in presence of NADPH incubated upto 60 mins by LC-MS/MS analysis; type: ADME; details: liver microsomes, read-out: beta t1/2; outline: as §3
[13] = Metabolic stability in rat liver microsome assessed as intrinsic clearance at 0.1 uM in presence of NADPH incubated upto 60 mins by LC-MS/MS analysis; type: ADME; details: microsomes, 1 h; outline: as §3
[14] = Metabolic stability in human liver microsome assessed as intrinsic clearance at 0.1 uM in presence of NADPH incubated upto 60 mins by LC-MS/MS analysis; type: ADME; details: microsomes, 1 h; outline: as §3
[15] = Metabolic stability in rat liver microsome assessed as metabolic bioavailability at 0.1 uM in presence of NADPH incubated upto 60 mins by LC-MS/MS analysis; type: ADME; details: liver microsomes; outline: as §3
[16] = Metabolic stability in human liver microsome assessed as metabolic bioavailability at 0.1 uM in presence of NADPH incubated upto 60 mins by LC-MS/MS analysis; type: ADME; details: liver microsomes; outline: as §3
[17] = AUC (0 to infinity) in Sprague-Dawley rat at 5 mg/kg, iv measured upto 24 hrs by LC-MS/MS analysis; type: ADME, organism-based; set-up: time < 24 hrs, dose 5 mg/kg, route iv; details: in vivo
Outline: (§4)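 Male Sprague-Dawley rats, n = 3 per group, single intravenous dose. For 4 mg/kg: 180–280 g rats, vehicle 5% DMSO + 5% EtOH + 40% PEG300 + 50% saline, blood from the retrobulbar vein at 0.05–24 h. For 5 and 20 mg/kg: 180–300 g rats, vehicle 5% DMSO + 5% solutol + 90% saline, sampled at 0.083–24 h. Plasma quantified by LC/MS/MS. Parameters from mean plasma concentration by noncompartmental analysis; values are mean ± standard deviation.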

[18] = Elimination half life in Sprague-Dawley rat at 5 mg/kg, iv measured upto 24 hrs by LC-MS/MS analysis; type: ADME, organism-based; details: in vivo, read-out: beta t1/2 (converted); outline: as §4
[19] = MRT in Sprague-Dawley rat at 5 mg/kg, iv measured upto 24 hrs by LC-MS/MS analysis; type: ADME, organism-based; details: in vivo; outline: as §4
[20] = Clearance in Sprague-Dawley rat at 5 mg/kg, iv measured upto 24 hrs by LC-MS/MS analysis; type: ADME, organism-based; details: in vivo; outline: as §4
[21] = Volume of distribution at the steady state in Sprague-Dawley rat at 5 mg/kg, iv measured upto 24 hrs by LC-MS/MS analysis; type: ADME, organism-based; details: in vivo, read-out: Vdss; outline: as §4
Staphylococcus aureus = test: Antibacterial activity against methicillin-sensitive Staphylococcus aureus strains 15 1 to 4 assessed as reduction in bacterial growth incubated for 18 to 20 hrs by CLSI based microdilution method; type: functional; details: time 18-20 hrs; outline: as §1
[22] = tested on: Staphylococcus epidermidis; test: Antibacterial activity against methicillin-sensitive Staphylococcus epidermidis strains 15 1 to 4 assessed as reduction in bacterial growth incubated for 18 to 20 hrs by CLSI based microdilution method; type: functional; details: time 18-20 hrs; outline: as §1
Escherichia coli [23] = test: Antibacterial activity against ESBL-producing Escherichia coli ATCC 35218 strains 15 1 to 3 assessed as reduction in bacterial growth incubated for 18 to 20 hrs by CLSI based microdilution method; type: functional; details: time 18-20 hrs; outline: as §2
Escherichia coli [24] = test: Antibacterial activity against Escherichia coli ATCC 35218 strains 15 1 to 3 assessed as reduction in bacterial growth incubated for 18 to 20 hrs by CLSI based microdilution method; type: functional; details: time 18-20 hrs; outline: as §2
Pseudomonas aeruginosa [25] = test: Antibacterial activity against multidrug resistant Pseudomonas aeruginosa strains 15 1 to 3 assessed as reduction in bacterial growth incubated for 18 to 20 hrs by CLSI based microdilution method; type: functional; details: time 18-20 hrs; outline: as §1
[26] = biological target: hERG (KCNH2) potassium channel (Homo sapiens, UniProt Q12809); test: Inhibition of hERG potassium channel assessed as maximum inhibition rate at 40 uM at -80 mV holding potential incubated for 120 seconds by whole cell-automated voltage clamp analysis assay relative to control; type: toxicity; details: time 120 sec
Outline: (§5)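 Automated whole-cell patch clamp, holding potential −80 mV. Voltage protocol applied every 20 s. Baseline set with external solution containing 0.1% DMSO and stabilised 3 min. Compound applied until steady state, at least 3 min, then washout. Maximum tested concentration 40 μM, or 3 μM for cisapride as positive control.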

[27] = biological target: Voltage-gated inwardly rectifying potassium channel KCNH2 (Homo sapiens, UniProt Q12809); test: Inhibition of hERG potassium channel assessed as […] at -80 mV holding potential incubated for 120 seconds by whole cell-automated voltage clamp analysis assay; type: toxicity; outline: as §5
[28] = Cytotoxicity against human L02 cells assessed as cell viability measured for 48 hrs by CCK-8 assay; type: toxicity, cell-based
Outline: (§6)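 Cells seeded at 1 × 10⁴ per well and grown for 48 h. Then exposed to test articles at 1–200 μM for another 48 h (n = 6). Viability by CCK-8 added for 2 h, absorbance read at 450 nm. CC50 calculated and reported as the mean.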

[29] = Cytotoxicity against human HEK293 cells assessed as cell viability measured for 48 hrs by CCK-8 assay; type: toxicity, cell-based; outline: as §6

Chain of Voltage-gated inwardly rectifying potassium channel KCNH2 (Q12809 whole entry): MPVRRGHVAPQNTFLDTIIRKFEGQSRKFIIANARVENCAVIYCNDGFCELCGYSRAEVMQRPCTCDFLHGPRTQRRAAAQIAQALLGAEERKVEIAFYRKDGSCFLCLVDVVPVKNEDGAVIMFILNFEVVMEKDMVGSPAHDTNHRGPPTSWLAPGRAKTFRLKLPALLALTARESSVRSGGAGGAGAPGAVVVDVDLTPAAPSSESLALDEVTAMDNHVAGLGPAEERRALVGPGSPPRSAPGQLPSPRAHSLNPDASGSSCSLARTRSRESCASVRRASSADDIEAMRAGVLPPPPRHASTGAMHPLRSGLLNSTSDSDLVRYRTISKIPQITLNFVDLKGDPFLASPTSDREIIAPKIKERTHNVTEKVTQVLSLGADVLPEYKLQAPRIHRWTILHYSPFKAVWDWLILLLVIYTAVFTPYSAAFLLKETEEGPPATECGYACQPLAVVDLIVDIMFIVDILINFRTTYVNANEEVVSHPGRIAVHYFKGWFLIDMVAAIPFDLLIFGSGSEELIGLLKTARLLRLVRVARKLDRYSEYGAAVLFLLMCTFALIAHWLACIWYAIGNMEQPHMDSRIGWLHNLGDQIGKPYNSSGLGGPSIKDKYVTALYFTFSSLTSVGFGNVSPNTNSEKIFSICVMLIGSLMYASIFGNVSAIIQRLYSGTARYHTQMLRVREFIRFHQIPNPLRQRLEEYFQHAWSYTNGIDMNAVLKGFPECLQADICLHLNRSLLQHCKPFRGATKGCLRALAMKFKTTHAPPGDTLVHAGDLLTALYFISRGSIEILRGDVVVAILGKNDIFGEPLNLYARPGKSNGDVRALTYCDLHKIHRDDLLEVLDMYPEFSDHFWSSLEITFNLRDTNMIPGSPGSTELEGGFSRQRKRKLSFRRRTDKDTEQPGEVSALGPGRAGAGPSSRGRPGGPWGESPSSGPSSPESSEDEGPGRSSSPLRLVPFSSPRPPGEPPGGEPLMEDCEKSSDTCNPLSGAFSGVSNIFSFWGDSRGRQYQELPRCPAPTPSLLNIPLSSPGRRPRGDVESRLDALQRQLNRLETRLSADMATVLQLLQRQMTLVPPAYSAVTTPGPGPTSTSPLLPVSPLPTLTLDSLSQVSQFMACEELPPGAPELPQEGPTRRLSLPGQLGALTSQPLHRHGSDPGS
Chain of hERG (KCNH2) potassium channel (Q12809 whole entry): as above

Compound | MIC (Escherichia coli [1]) [µg/mL] | MIC (Escherichia coli [2]) [µg/mL] | MIC (Escherichia coli [3]) [µg/mL] | MIC (Klebsiella pneumoniae [4]) [µg/mL] | MIC (Klebsiella pneumoniae [5]) [µg/mL] | MIC (Klebsiella pneumoniae [6]) [µg/mL] | MIC (Acinetobacter baumannii [7]) [µg/mL] | MIC (Acinetobacter baumannii [8]) [µg/mL] | MIC (Pseudomonas aeruginosa [9]) [µg/mL] | MIC (Pseudomonas aeruginosa [10]) [µg/mL] | further results
[2H]C([2H])([2H])Nc1cc(F)cc2c1[nH]c1nc(Oc3cnc(C)nc3)nc(N3CC(=C(C)[C@@H](C)N)C3)c12 | 0.5 (≈ 1.11 µM) | 0.25 (≈ 0.554 µM) | 0.125 (≈ 0.277 µM) | 1 (≈ 2.21 µM) | 4 (≈ 8.86 µM) | 2 (≈ 4.43 µM) | 0.25 (≈ 0.554 µM) | 0.25 (≈ 0.554 µM) | 4 (≈ 8.86 µM) | 2 (≈ 4.43 µM) | half-life at 0.1 µM [11]: 9.8 min; half-life at 0.1 µM [12]: 2.98 h; CLH [13]: 215 mL/min/g; CLH [14]: 11.7 mL/min/g; Fh at 1 h, 0.1 µM [15]: 17.2%; Fh at 1 h, 0.1 µM [16]: 62.6%; AUC(0-inf) [17]: 634 ng·h/mL; half-life [18]: 6.5 h; MRT [19]: 5.6 h; clearance [20]: 132 mL/min/kg; Vd [21]: 44.5 L/kg
C=CCC(CN)=C1CN(c2nc(Oc3cnc(C)nc3)nc3[nH]c4c(NC)cc(F)cc4c23)C1 | 0.5 (≈ 1.09 µM) | 0.5 (≈ 1.09 µM) | 0.25 (≈ 0.543 µM) | 2 (≈ 4.34 µM) | 4 (≈ 8.69 µM) | 2 (≈ 4.34 µM) | 0.25 (≈ 0.543 µM) | 0.25 (≈ 0.543 µM) | 8 (≈ 17.4 µM) | 4 (≈ 8.69 µM) | MIC (Staphylococcus aureus): < 0.008 µg/mL; MIC [22]: < 0.008 µg/mL; MIC (Escherichia coli [23]): 0.125 µg/mL (≈ 0.271 µM); MIC (Escherichia coli [24]): 0.06 µg/mL (≈ 0.13 µM); MIC (Pseudomonas aeruginosa [25]): 1 µg/mL (≈ 2.17 µM); inhibition at 2 min, 40 µM [26]: 49.1%; IC50 [27]: > 40 µM; CC50 at 48 h [28]: 6.99 µM; CC50 at 48 h [29]: 29 µM
